Laboratory results taken from ChEMBL document CHEMBL3745626, “Synthesis of β-boswellic acid derivatives as cytotoxic and apoptotic agents” (Bioorg Med Chem Lett, 2016).
Each block holds one compound with its values, some of them ahead of it. Calls of active or inactive are those of the source. No cut-off for these calls is given here.

Key:
[1] = Anticancer activity against human HCT116 cells assessed as growth inhibition at 100 uM after 24 hrs by sulforhodamine B assay; assay type: functional; conditions: HCT-116, 24 h
[2] = test system: A549; experiment: Anticancer activity against human A549 cells assessed as growth inhibition at 100 uM after 24 hrs by sulforhodamine B assay; assay type: functional; conditions: A549, 24 h
[3] = Anticancer activity against human PC3 cells assessed as growth inhibition at 100 uM after 24 hrs by sulforhodamine B assay; assay type: functional; conditions: PC-3, 24 h
[4] = Anticancer activity against human HT1080 cells assessed as growth inhibition at 100 uM after 24 hrs by sulforhodamine B assay; assay type: functional; conditions: HT-1080, 24 h
[5] = test system: T47D; experiment: Anticancer activity against human T47D cells assessed as growth inhibition after 24 hrs by sulforhodamine B assay; assay type: functional, cell-based
Method in brief: (§1)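 SRB assay on human cancer cell lines over a range of concentrations; inhibitory values calculated from concentration–response data, mean ± SD of three experiments.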

[6] = test system: HCT-116; experiment: Induction of ROS generation in human HCT116 cells after 48 hrs by 2',7'-dichlorofluorescien diacetate staining based fluorescence microscopy; assay type: functional, cell-based
Method in brief: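 HCT-116 cells exposed 48 h at 1 and 2.5 μM, loaded with DCFDA; DCF fluorescence measured by imaging and spectrofluorometry; H2O2 positive control.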

[7] = Anticancer activity against human PC3 cells assessed as growth inhibition after 24 hrs by sulforhodamine B assay; assay type: functional, cell-based; conditions: PC-3, 24 h; method in brief: as §1
[8] = test system: HCT-116; experiment: Induction of apoptosis in human HCT116 cells assessed as loss of mitochondrial membrane potential after 48 hrs by rhodamine 123 staining based confocal microscopy; assay type: functional, cell-based
Method in brief: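 Rhodamine-123 staining of HCT-116 cells treated at 1, 2.5 and 5 μM; mitochondrial fluorescence intensity read by laser scanning confocal microscopy; paclitaxel (50 nM) positive control; mean ± SD.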

[9] = test system: HCT-116; experiment: Anticancer activity against human HCT116 cells assessed as inhibition of colony formation at 1 to 5 uM after 48 hrs by clonogenic assay; assay type: functional, cell-based
Method in brief: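 HCT-116 cells treated at 1, 2.5 and 5 μM, then reseeded at suitable dilution (500 cells for untreated control) in six-well plates to form colonies over 1-3 weeks; survival fraction expressed relative to untreated control; paclitaxel positive control.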

[10] = Anticancer activity against human HCT116 cells assessed as growth inhibition after 24 hrs by sulforhodamine B assay; assay type: functional, cell-based; conditions: HCT-116, 24 h; method in brief: as §1
[11] = Cytotoxicity against human FR2 cells assessed as growth inhibition after 24 hrs by sulforhodamine B assay; assay type: cell-based; conditions: FR2, 24 h
[12] = test system: A549; experiment: Anticancer activity against human A549 cells assessed as growth inhibition after 24 hrs by sulforhodamine B assay; assay type: functional, cell-based; conditions: A549, 24 h; method in brief: as §1
[13] = test system: HCT-116; experiment: Induction of apoptosis in human HCT116 cells assessed as increase in apoptotic body formation after 48 hrs by DAPI staining based fluorescence microscopy; assay type: functional, cell-based
Method in brief: (§2)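 HCT-116 cells exposed to 1, 2.5 and 5 μM for 48 h, nuclei stained with DAPI and examined by fluorescence microscopy for chromatin condensation and apoptotic bodies; untreated and paclitaxel controls.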

[14] = test system: HCT-116; experiment: Induction of apoptosis in human HCT116 cells assessed as PARP cleavage at 1 to 5 uM after 48 hrs by Western blot analysis; assay type: functional, cell-based
Method in brief: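 HCT-116 cells incubated 48 h at 1, 2.5 and 5 μM; intact and cleaved PARP-1 detected by western blot, β-actin loading control; paclitaxel positive control.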

[15] = test system: HCT-116; experiment: Induction of apoptosis in human HCT116 cells assessed as chromatin condensation after 48 hrs by DAPI staining based fluorescence microscopy; assay type: functional, cell-based; method in brief: as §2
[16] = test system: HCT-116; experiment: Induction of apoptosis in human HCT116 cells assessed as PARP cleavage at 50 nM after 48 hrs by Western blot analysis; assay type: functional, cell-based

Compound: COC(=O)[C@@]1(C)C(=O)/C(=C/c2ccccc2F)C[C@]2(C)[C@H]3CC=C4[C@@H]5[C@@H](C)[C@H](C)CC[C@]5(C)CC[C@@]4(C)[C@]3(C)CC[C@@H]12
inhibition at 100 µM [1]: 0% | inhibition at 100 µM [2]: 47% | inhibition at 100 µM [3]: 44% | inhibition at 100 µM [4]: 23%

Compound: COC(=O)[C@@]1(C)C(=O)/C(=C/c2ccc(F)c(Br)c2)C[C@]2(C)[C@H]3CC=C4[C@@H]5[C@@H](C)[C@H](C)CC[C@]5(C)CC[C@@]4(C)[C@]3(C)CC[C@@H]12
inhibition at 100 µM [1]: 27% | inhibition at 100 µM [2]: 47% | inhibition at 100 µM [3]: 40% | inhibition at 100 µM [4]: 43%

Compound: COC(=O)[C@@]1(C)C(=O)/C(=C/c2ccc(Cl)cc2)C[C@]2(C)[C@H]3CC=C4[C@@H]5[C@@H](C)[C@H](C)CC[C@]5(C)CC[C@@]4(C)[C@]3(C)CC[C@@H]12
inhibition at 100 µM [1]: 0% | inhibition at 100 µM [2]: 7% | inhibition at 100 µM [3]: 10% | inhibition at 100 µM [4]: 6%

Compound: COC(=O)[C@@]1(C)C(=O)/C(=C/c2ccc(OC(F)(F)F)cc2)C[C@]2(C)[C@H]3CC=C4[C@@H]5[C@@H](C)[C@H](C)CC[C@]5(C)CC[C@@]4(C)[C@]3(C)CC[C@@H]12
inhibition at 100 µM [1]: 0% | inhibition at 100 µM [2]: 14% | inhibition at 100 µM [3]: 35% | inhibition at 100 µM [4]: 78%

Compound: COC(=O)[C@@]1(C)C(=O)/C(=C/c2cc(C(F)(F)F)cc(C(F)(F)F)c2)C[C@]2(C)[C@H]3CC=C4[C@@H]5[C@@H](C)[C@H](C)CC[C@]5(C)CC[C@@]4(C)[C@]3(C)CC[C@@H]12
inhibition at 100 µM [1]: 10% | inhibition at 100 µM [2]: 5% | inhibition at 100 µM [3]: 7% | inhibition at 100 µM [4]: 0%

IC50 [5]: 1.26 µM | IC50 [12]: 2.13 µM
Compound: COC(=O)[C@@]1(C)C(=O)/C(=C/c2ccncc2)C[C@]2(C)[C@H]3CC=C4[C@@H]5[C@@H](C)[C@H](C)CC[C@]5(C)CC[C@@]4(C)[C@]3(C)CC[C@@H]12
inhibition at 100 µM [1]: 100% | Activity [6]: Dose-dependent effect | IC50 [7]: 1.96 µM | Activity [8]: Dose-dependent effect | inhibition at 100 µM [2]: 99% | inhibition [9]: Dose-dependent effect | inhibition at 100 µM [3]: 100% | IC50 [10]: 1.84 µM | IC50 [11]: 21.4 µM | inhibition at 100 µM [4]: 95% | Activity [13]: Dose-dependent effect | Activity [14]: Active | Activity [15]: Dose-dependent effect

Compound: COC(=O)[C@@]1(C)C(=O)/C(=C/c2ccccc2Cl)C[C@]2(C)[C@H]3CC=C4[C@@H]5[C@@H](C)[C@H](C)CC[C@]5(C)CC[C@@]4(C)[C@]3(C)CC[C@@H]12
inhibition at 100 µM [1]: 0% | inhibition at 100 µM [2]: 0% | inhibition at 100 µM [3]: 25% | inhibition at 100 µM [4]: 21%

Compound: COC(=O)[C@@]1(C)C(=O)/C(=C/c2ccc([N+](=O)[O-])cc2)C[C@]2(C)[C@H]3CC=C4[C@@H]5[C@@H](C)[C@H](C)CC[C@]5(C)CC[C@@]4(C)[C@]3(C)CC[C@@H]12
inhibition at 100 µM [1]: 30% | inhibition at 100 µM [2]: 47% | inhibition at 100 µM [3]: 52% | inhibition at 100 µM [4]: 36%

Compound: COC(=O)[C@@]1(C)C(=O)/C(=C/c2cccs2)C[C@]2(C)[C@H]3CC=C4[C@@H]5[C@@H](C)[C@H](C)CC[C@]5(C)CC[C@@]4(C)[C@]3(C)CC[C@@H]12
inhibition at 100 µM [1]: 40% | inhibition at 100 µM [2]: 42% | inhibition at 100 µM [3]: 19% | inhibition at 100 µM [4]: 37%

Compound: COC(=O)[C@@]1(C)C(=O)CC[C@]2(C)[C@H]3CC=C4[C@@H]5[C@@H](C)[C@H](C)CC[C@]5(C)CC[C@@]4(C)[C@]3(C)CC[C@@H]12
inhibition at 100 µM [1]: 58% | inhibition at 100 µM [2]: 56% | inhibition at 100 µM [3]: 44% | inhibition at 100 µM [4]: 21%

Compound: COC(=O)[C@@]1(C)C(=O)/C(=C/c2ccc(F)cc2F)C[C@]2(C)[C@H]3CC=C4[C@@H]5[C@@H](C)[C@H](C)CC[C@]5(C)CC[C@@]4(C)[C@]3(C)CC[C@@H]12
inhibition at 100 µM [1]: 32% | inhibition at 100 µM [2]: 33% | inhibition at 100 µM [3]: 20% | inhibition at 100 µM [4]: 0%

IC50 [5]: 15.6 µM | IC50 [12]: 26.1 µM
Compound: COC(=O)[C@@]1(C)C(=O)/C(=C/c2ccccn2)C[C@]2(C)[C@H]3CC=C4[C@@H]5[C@@H](C)[C@H](C)CC[C@]5(C)CC[C@@]4(C)[C@]3(C)CC[C@@H]12
inhibition at 100 µM [1]: 100% | IC50 [7]: 24.4 µM | inhibition at 100 µM [2]: 100% | inhibition at 100 µM [3]: 100% | IC50 [10]: 7.2 µM | IC50 [11]: 59 µM | inhibition at 100 µM [4]: 95%

Compound: COC(=O)[C@@]1(C)C(=O)/C(=C/c2ccc(C)cc2)C[C@]2(C)[C@H]3CC=C4[C@@H]5[C@@H](C)[C@H](C)CC[C@]5(C)CC[C@@]4(C)[C@]3(C)CC[C@@H]12
inhibition at 100 µM [1]: 20% | inhibition at 100 µM [2]: 28% | inhibition at 100 µM [3]: 11% | inhibition at 100 µM [4]: 26%

Compound: COC(=O)[C@@]1(C)C(=O)/C(=C/c2cc(OC)cc(OC)c2)C[C@]2(C)[C@H]3CC=C4[C@@H]5[C@@H](C)[C@H](C)CC[C@]5(C)CC[C@@]4(C)[C@]3(C)CC[C@@H]12
inhibition at 100 µM [1]: 21% | inhibition at 100 µM [2]: 55% | inhibition at 100 µM [3]: 41% | inhibition at 100 µM [4]: 17%

Compound: COC(=O)[C@@]1(C)C(=O)/C(=C/c2ccc3ccccc3n2)C[C@]2(C)[C@H]3CC=C4[C@@H]5[C@@H](C)[C@H](C)CC[C@]5(C)CC[C@@]4(C)[C@]3(C)CC[C@@H]12
inhibition at 100 µM [1]: 37% | inhibition at 100 µM [2]: 37% | inhibition at 100 µM [3]: 44% | inhibition at 100 µM [4]: 43%

Compound: COC(=O)[C@@]1(C)C(=O)/C(=C/c2cccc([N+](=O)[O-])c2)C[C@]2(C)[C@H]3CC=C4[C@@H]5[C@@H](C)[C@H](C)CC[C@]5(C)CC[C@@]4(C)[C@]3(C)CC[C@@H]12
inhibition at 100 µM [1]: 6% | inhibition at 100 µM [2]: 0% | inhibition at 100 µM [3]: 10% | inhibition at 100 µM [4]: 13%

Compound: COC(=O)[C@@]1(C)C(=O)/C(=C/c2ccco2)C[C@]2(C)[C@H]3CC=C4[C@@H]5[C@@H](C)[C@H](C)CC[C@]5(C)CC[C@@]4(C)[C@]3(C)CC[C@@H]12
inhibition at 100 µM [1]: 18% | inhibition at 100 µM [2]: 48% | inhibition at 100 µM [3]: 44% | inhibition at 100 µM [4]: 16%

IC50 [5]: > 100 µM | IC50 [12]: 56.1 µM
Compound: COC(=O)[C@@]1(C)C(=O)/C(=C/c2ccc(Cl)cc2Cl)C[C@]2(C)[C@H]3CC=C4[C@@H]5[C@@H](C)[C@H](C)CC[C@]5(C)CC[C@@]4(C)[C@]3(C)CC[C@@H]12
inhibition at 100 µM [1]: 49% | IC50 [7]: 69.5 µM | inhibition at 100 µM [2]: 97% | inhibition at 100 µM [3]: 79% | IC50 [10]: > 100 µM | IC50 [11]: > 100 µM | inhibition at 100 µM [4]: 100%

Compound: CC(=O)O[C@H]1C(=O)[C@@]2(C)[C@H]([C@H](OC(=O)c3ccccc3)[C@]3(O)C[C@H](OC(=O)[C@H](O)[C@@H](NC(=O)c4ccccc4)c4ccccc4)C(C)=C1C3(C)C)[C@]1(OC(C)=O)CO[C@@H]1C[C@@H]2O
Activity [16]: Active | Activity [13]: Active

Compound: COC(=O)[C@@]1(C)C(=O)/C(=C/c2cccc(Br)c2)C[C@]2(C)[C@H]3CC=C4[C@@H]5[C@@H](C)[C@H](C)CC[C@]5(C)CC[C@@]4(C)[C@]3(C)CC[C@@H]12
inhibition at 100 µM [1]: 8% | inhibition at 100 µM [2]: 14% | inhibition at 100 µM [3]: 6% | inhibition at 100 µM [4]: 15%

Compound: COC(=O)[C@@]1(C)C(=O)/C(=C/c2ccccc2[N+](=O)[O-])C[C@]2(C)[C@H]3CC=C4[C@@H]5[C@@H](C)[C@H](C)CC[C@]5(C)CC[C@@]4(C)[C@]3(C)CC[C@@H]12
inhibition at 100 µM [1]: 21% | inhibition at 100 µM [2]: 42% | inhibition at 100 µM [3]: 11% | inhibition at 100 µM [4]: 100%

Compound: COC(=O)[C@@]1(C)C(=O)/C(=C/c2c(Cl)cccc2Cl)C[C@]2(C)[C@H]3CC=C4[C@@H]5[C@@H](C)[C@H](C)CC[C@]5(C)CC[C@@]4(C)[C@]3(C)CC[C@@H]12
inhibition at 100 µM [1]: 57% | inhibition at 100 µM [2]: 74% | inhibition at 100 µM [3]: 24% | inhibition at 100 µM [4]: 99%
